Compound activity (PubChem BioAssay)
NR2E3 ag-1: agonists of human NR2E3 nuclear receptor | Q9Y5X4 | CHO-S Gal4-NCOR/VP16-NR2E3 two-hybrid, luciferase | inhibition of corepressor binding, % at 3.98 µM | hit rate 0.35% among 360,000 | AID 602229;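 active = inhibition above the mean of all tested compounds plus 3 SD, cut at about 70% in these data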;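 also: 0% = DMSO with NR2E3 transfected cells and 100% = cells lacking NR2E3 construct; higher means lower luciferase signal from less NR2E3 corepressor binding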
Target sequence (Q9Y5X4 whole entry, looked up, the tested form may be a part): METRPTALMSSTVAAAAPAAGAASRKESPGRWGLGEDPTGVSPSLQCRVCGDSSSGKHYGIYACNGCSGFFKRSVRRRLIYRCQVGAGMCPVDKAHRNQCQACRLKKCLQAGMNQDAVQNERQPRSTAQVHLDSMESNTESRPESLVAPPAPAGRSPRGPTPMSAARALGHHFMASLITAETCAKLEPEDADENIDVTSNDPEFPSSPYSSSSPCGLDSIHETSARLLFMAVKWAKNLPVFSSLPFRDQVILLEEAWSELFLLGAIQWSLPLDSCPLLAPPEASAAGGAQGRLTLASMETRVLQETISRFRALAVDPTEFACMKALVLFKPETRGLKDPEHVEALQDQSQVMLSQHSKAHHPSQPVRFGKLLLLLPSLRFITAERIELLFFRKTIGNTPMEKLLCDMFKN
NR2F2 inh: inhibitors of human COUP-TFII (NR2F2); P24468; HEK293T NGFI-A luciferase reporter, luminescence; inhibition, % at 8.6 µM; hit rate 0.7% among 370,000; AID 686940;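 active = inhibition above a per-plate cutoff, mean inhibition of test wells between control levels plus 3 SD, cut at about 38% in these data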;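 also: cells cotransfected with COUP-TFII expression vector driving the NGFI-A reporter; 0% = median of COUP-TF2 test wells and 100% = reporter-only cells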
Target sequence (P24468 whole entry, looked up): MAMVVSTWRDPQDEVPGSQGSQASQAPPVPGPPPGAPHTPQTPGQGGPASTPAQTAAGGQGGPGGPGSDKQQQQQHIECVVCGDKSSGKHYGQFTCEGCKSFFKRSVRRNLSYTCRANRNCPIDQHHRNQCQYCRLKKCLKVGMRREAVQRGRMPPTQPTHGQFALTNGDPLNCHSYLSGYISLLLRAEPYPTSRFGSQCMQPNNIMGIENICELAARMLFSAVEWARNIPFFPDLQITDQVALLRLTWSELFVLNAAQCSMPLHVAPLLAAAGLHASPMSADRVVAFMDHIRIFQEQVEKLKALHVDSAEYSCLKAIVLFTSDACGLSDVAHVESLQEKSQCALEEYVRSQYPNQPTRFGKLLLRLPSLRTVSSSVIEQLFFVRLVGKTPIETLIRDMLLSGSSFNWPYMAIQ
NR2E3 ag-2: agonists of human nuclear receptor NR2E3 | GST-NR2E3/biotin-RetCOR TR-FRET, 1536-well | inhibition of corepressor binding, % at 4.78 µM | hit rate 0.12% among 320,000 | AID 2300;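 active = percent inhibition above the cutoff of mean plus 3 SD of all tested compounds, set per screening campaign, cut at about 20% in these data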;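 also: 0% = DMSO wells and 100% = biotin wells as full block of FRET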
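System: GST-tagged NR2E3 plus biotinylated RetCOR corepressor; Amount: 1.35 nM GST-tagged NR2E3 final; Dosing: single nominal compound dose of 4.8 µM; Schedule: 5 h incubation at 4 °C; Technique: TR-FRET with europium anti-GST and streptavidin-D2, 340 nm excitation; Controls: biotin wells as high control, 0.6% DMSO wells as low control.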
SMARCA2 act: increases SMARCA2 function in MMTV reporter cells. MG213 cells, MMTV-luciferase reporter, dexamethasone, overnight. activation, % at 9.1 µM. hit rate 1% among 370,000. AID 652017; in the data active = activation above about 7.8%;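 also: 0% = vehicle wells and 100% = reference activator wells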
GalR3 antag: blocks the human galanin receptor 3. hit rate 0.44% among 360,000. inhibition, % at 3 µM. O60755. HEK293 GalR3-CNG cAMP membrane potential fluorescence; galR3 body fused to GalR1 C-terminus;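 active = inhibition above the screen-wide average plus 3 SD, cut at about 13% in these data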;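 also: forskolin and galanin both at EC90 stimulate the cells; cAMP rise reported by CNG channel membrane potential dye signal; 0% = forskolin plus galanin with DMSO and 100% = forskolin alone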
NR2E3 ag confirm: confirmation of human NR2E3 agonists; shares compounds with NR2E3 ag-1; CHO-S mammalian two-hybrid NR2E3-NCOR, luciferase luminescence; inhibition, % at 3.98 µM; hit rate 51% among 2,300;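 active = average inhibition above a cutoff equal to the mean inhibition of all tested compounds plus one SD, cut at about 70% in these data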;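 also: 0% = DMSO in NR2E3 cells and 100% = DMSO in cells lacking NR2E3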
GAL4-VP16 luc: counter-screen for NR2E3 agonists: GAL4-VP16 reporter inhibitors; shares compounds with NR2E3 ag-1; hit rate 29% among 2,300; inhibition, % at 3.98 µM; CHO-S GAL4-VP16 luciferase reporter, luminescence;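 active = mean inhibition above a cutoff equal to the average over all tested compounds plus one standard deviation, cut at about 70% in these data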;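 also: luciferase from a UAS reporter driven by GAL4-VP16 transactivation; 0% = DMSO with VP16-transfected cells and 100% = DMSO with cells lacking VP16; higher means less reporter light so more repression of VP16 activity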
GalR3 antag conf: confirmation of human galanin receptor 3 antagonists | shares compounds with GalR3 antag | HEK293 GalR3 CNG cAMP biosensor, membrane potential fluorescence; galR3 fused to GalR1 carboxy tail; challenged with forskolin and galanin at EC90 | inhibition, % at 3 µM | hit rate 59% among 1,600 | AID 652245;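 active = inhibition above the primary screen's cutoff, the mean inhibition of all screened compounds plus 3 SD, cut at about 13% in these data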;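 also: 0% = forskolin plus galanin and 100% = forskolin alone with DMSO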
CNG parental: counter-screen for GalR3 antagonists: nonspecific agonists in parental HEK-CNG cells; shares compounds with GalR3 antag; HEK293-CNG parental cells, cAMP membrane potential fluorescence; normalised: DMSO wells 0%, forskolin wells 100%; activation, % at 3 µM; hit rate 10% among 1,600; AID 652268; in the data active = activation above about 1.3%
VP16 Luc counter: VP16 inhibition counter-screen for COUP-TFII; shares compounds with NR2F2 inh; AID 687007; hit rate 25% among 2,500; HEK293 Gal4-VP16 luciferase reporter, luminescence; inhibition, % at 8.5 µM; in the data active = inhibition above about 13%
NR2F2 inh conf: confirmation of human COUP-TFII (NR2F2) inhibitors. shares compounds with NR2F2 inh. hit rate 45% among 2,500. HEK293 NGFI-A luciferase reporter, luminescence. inhibition, % at 8.5 µM;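 active = mean inhibition over three repeats above a set limit taken from the earlier primary screen, cut at about 38% in these data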;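 also: 100% = cells given the luciferase reporter alone without the COUP-TF2 vector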
* marks the source's active call; other numbers are inactive results; . = no result given. The list is not random: actives were taken first. Their share in the collection is about 2.2%.

SMILES	NR2E3 ag-1	NR2F2 inh	NR2E3 ag-2	SMARCA2 act	GalR3 antag	NR2E3 ag confirm	GAL4-VP16 luc	VP16 Luc counter	NR2F2 inh conf	others
Cc1ccc(NC(=O)c2cc(C)n(-c3ccccc3)c2C)cc1	59.0	69.7*	-0.8	-7.4	-3.8	36.7	-33.5	60.0*	84.3*
Cc1ccc(NC(=O)O/N=C/c2c(C)nn(C(C)(C)C)c2C)cc1Cl	99.9*	100.0*	3.6	-14.8	-3.4	82.7*	95.6*	92.9*	109.9*
Cc1ccc(S(=O)(=O)NCc2ccncc2)cc1C	61.5	60.1*	4.1	-6.2	87.8*	91.7*	76.4*	14.8*	57.0*	GalR3 antag conf=104.9*;CNG parental=-0.5
CC(=O)Nc1ccc2ccccc2c1	-43.7	.	1.1	.	.	.	.	.	.
COc1ccc2c(c1O)C(=O)c1ccccc1C2=O	.	.	3.4	.	.	.	.	.	.
COc1ccc(-c2csc(NC(=O)c3ccccc3NS(=O)(=O)c3ccc(F)c(F)c3)n2)cc1	98.2*	61.1*	1.6	-11.0	91.5*	100.7*	90.5*	3.3	60.7*	GalR3 antag conf=106.1*;CNG parental=-0.9
CC(=O)N1CCc2c(sc(NC(=O)c3ccc([N+](=O)[O-])o3)c2C#N)C1	61.4	-46.7	.	7.8	-2.4	48.5	28.2	.	.
CCOC(=O)C1(Cc2ccc(Cl)cc2)CCN(C(C)Cc2ccc(O)c(OC)c2)CC1 (centres undefined)	64.2	52.8*	6.3	-4.0	-12.3	85.9*	74.9*	2.1	16.4
CCOC(=O)[C@]12CCCCC/C=C\1N(CCc1ccc(Cl)cc1)C(=O)[C@H]2CC(=O)NCC12CC3CC(CC(C3)C1)C2	.	0.8	.	-5.5	.	.	.	.	.
Cc1cc(C)c(C)c(S(=O)(=O)NCc2ccncc2)c1C	69.4	37.5*	4.2	-6.7	-11.1	46.5	34.2	6.1	30.3
O=C(CCCc1ccccn1)c1cccc2ccccc12	-102.5	-31.7	.	-0.1	-8.1	.	.	.	.
COC(=O)c1ccc(Cn2ccc3ccc(-c4ccc5ccn(Cc6ccc(OC)cc6)c5c4)cc32)cc1	.	2.6	.	-1.2	.	.	.	.	.
C=CC[n+]1c(/C=C2\C=Cc3cc(C)ccc3N2CC)ccc2ccccc21	89.8*	75.1*	0.3	-8.7	45.2*	98.4*	90.6*	17.7*	75.6*	GalR3 antag conf=64.2*;CNG parental=6.1*
Cc1ccc2c(c1)nnn2C1CCN(S(=O)(=O)c2ccc(C(=O)N3C(C)CCCC3C)cc2)CC1 (centres undefined)	71.4*	42.3*	-1.0	-3.6	-2.2	89.5*	71.0*	8.1	55.2*
O=C1CN(c2ccccc2)C(=S)N1c1ccccc1	-15.4	-37.3	-1.6	0.5	-9.3	.	.	.	.
Cc1ccc(-n2nc3c(=O)n(C(C)C(=O)NCCCc4ccccc4)nc(C)c3c2C)cc1 (centres undefined)	50.9	55.0*	-2.9	-4.4	-8.5	18.8	37.9	-1.8	45.2*
CC(=O)c1cn(CCOc2ccccc2C)c2ccccc12	70.2*	60.9*	1.6	-4.2	4.0	94.0*	78.9*	0.0	53.8*
Cc1ccc(NC(=O)C2CC(=O)N(Cc3ccccc3)C2)cc1S(=O)(=O)N1CCCCCC1 (centres undefined)	15.8	30.6	1.6	-5.2	-2.0	.	.	.	.
CCN(C1CCCCC1)S(=O)(=O)c1ccc(S(=O)(=O)NCc2ccncc2)cc1	90.8*	54.7*	0.5	-6.2	16.0*	88.0*	73.7*	0.6	31.9	GalR3 antag conf=48.9*;CNG parental=-0.6
NC1=C(Cl)C(=O)c2ccc(S(N)(=O)=O)cc2C1=O	71.5*	85.5*	.	-12.4	-4.7	9.7	18.9	92.2*	97.2*
CCCc1nc2c(=O)n(C)c(=O)nc-2n(C)n1	104.5*	67.8*	.	-11.4	-3.5	100.6*	85.5*	37.4*	60.4*
O=S(=O)(NCc1ccncc1)c1ccc(Br)s1	102.6*	63.4*	0.9	-2.4	104.8*	92.1*	77.8*	6.7	53.8*	GalR3 antag conf=116.3*;CNG parental=-0.1
CCCCNc1cccc2c1S(=O)(=O)N[C@@H](CC(C)C)CO2	.	16.7	.	0.6	1.4	.	.	.	.
COc1ccc2c(c1)CCCN2C(=O)C1CCCN(S(=O)(=O)c2ccc(C)c(C)c2)C1 (centres undefined)	.	28.5	.	-6.8	.	.	.	.	.
CCOC(=O)c1cnc(-n2nc(C)cc2C)nc1NC1CCCCC1	92.8*	76.6*	-0.9	-5.6	33.9*	91.4*	65.9	-2.1	72.1*	GalR3 antag conf=73.4*;CNG parental=6.8*
SMILES	NR2E3 ag-1	NR2F2 inh	NR2E3 ag-2	SMARCA2 act	GalR3 antag	NR2E3 ag confirm	GAL4-VP16 luc	VP16 Luc counter	NR2F2 inh conf	others
O=C(COC(=O)c1cc([N+](=O)[O-])ccc1N1CCOCC1)Nc1ccc(Cl)cc1	-24.9	29.6	1.6	-0.3	-2.2	.	.	.	.
Cc1cccc(-n2ncc3c2CCCC3NC(=O)Cc2c(C)noc2C)c1C (centres undefined)	60.0	41.5*	0.2	-2.9	0.4	54.4	56.9	-1.2	36.2
c1ccc2c(c1)[nH]c1c(N3CCCC3)ncnc12	63.1	44.1*	-5.5	-3.0	-1.8	49.0	37.1	-2.5	23.1
Cc1ccc2cc(CCNC(=O)c3cccs3)c(=O)[nH]c2c1C	-150.1	-34.8	-1.9	0.6	1.9	.	.	.	.
Cc1ccc(-c2c(NC(=O)c3cccc(C)c3)nc3ncccn23)cc1	.	2.7	.	-0.3	.	.	.	.	.
O=C(/C=C/Nc1ccc(Br)cc1F)c1ccccc1	-19.3	2.3	1.6	3.4	-1.7	.	.	.	.
COc1ccc(NC(=O)Nc2cc(C)ccn2)cc1	-142.4	-28.7	.	4.6	-0.2	.	.	.	.
Cn1nc(C(C)(C)C)cc1C(=O)NCc1cc(F)cc2c1OCOC2	77.6*	63.3*	-0.8	-5.6	95.4*	95.3*	77.0*	6.0	60.7*	GalR3 antag conf=111.1*;CNG parental=-0.4
CCOC(=O)C1(Cc2ccccc2)CCN(Cc2ccc(C)cc2)CC1	.	11.9	.	-4.9	.	.	.	.	.
CCOc1ccc(/C=C/C2=NNC(=O)CC2)cc1	-55.1	-36.1	-6.4	-0.8	1.2	.	.	.	.
Cc1ccc(N2CCN(S(=O)(=O)c3c(C)nc4scc(C)n4c3=O)CC2)c(C)c1	49.0	-9.8	-0.1	-1.5	-2.2	4.4	4.3	.	.
COc1cc(NC(C(=O)Nc2cccc(C(C)=O)c2)c2ccccc2)cc(OC)c1OC (centres undefined)	49.0	-33.4	-2.2	-2.6	-7.4	-21.4	0.3	.	.
Cc1nc2ccccc2c2c1CC(C(C)(Cl)Br)O2 (centres undefined)	62.2	54.0*	-2.0	-8.8	8.2	78.0*	68.4	6.1	56.4*
